Series [1] relates to PBMC. The series can be described thus: Cytotoxicity in human PBMC assessed as reduction in cell viability at 500 nM relative to control. Type of series: cell-based. The note with it: 0.5 µM.
Series [2] is described as follows: Half life in Balb/c mouse at 2 mg/kg, iv. It is filed as ADME, organism-based. The note with it: in vivo. Put shortly: (§1)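 Female BALB/c mice aged 7−8 weeks, given 2 mg/kg iv in 25% PEG300/WFI. Cardiac blood taken at 2, 5, 10, 20, 30, 60 and 120 min postdose into sodium heparin and processed to plasma (n = 3/time point). Proteins precipitated with acetonitrile; drug measured by LC−MS/MS. Noncompartmental analysis of mean concentrations at nominal times and target doses.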

Series [3] is described as follows: Clearance in Balb/c mouse at 2 mg/kg, iv. The note with it: in vivo. It is filed as ADME, organism-based. Put shortly:
as §1

Series [4] has as its system PBMC. In words: Antiinflammatory activity in human PBMC assessed as reduction in LPS-stimulated TNF-alpha expression at 500 nM preincubated for 1 hr followed by LPS stimulation measured after 24 hrs by ELISA. Type of series: functional, cell-based. Put shortly: (§2)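 Cryopreserved healthy-donor PBMC in RPMI 1640 with 5% heat-inactivated FBS, 250 000 cells/well. Compound (0.1% DMSO final) for 1 h at 37 °C, 5% CO2, then 4 washes with medium. Stimulated with 1 μg/mL LPS for 24 h; supernatant TNFα, IL-6 and IL-12/23p40 by electrochemiluminescent immunoassay. Mean level relative to DMSO controls, n = 6.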
For orientation: ELISA stands for enzyme-linked immunosorbent assay.

For series [5], the system named is PBMC. In words: Antiinflammatory activity in human PBMC assessed as reduction in LPS-stimulated IL-6 expression at 500 nM preincubated for 1 hr followed by LPS stimulation measured after 24 hrs by ELISA. Type of series: functional, cell-based. Put shortly:
as §2

Series [6] has as its system PBMC. In words: Antiinflammatory activity in human PBMC assessed as reduction in LPS-stimulated p40 subunit of […] expression at 500 nM preincubated for 1 hr followed by LPS stimulation measured after 24 hrs by ELISA. It is filed as functional, cell-based. Put shortly:
as §2

Series [7] relates to PBMC. The series can be described thus: Antiinflammatory activity in human PBMC assessed as reduction in anti-CD3/CD28 antibody-stimulated TNF-alpha expression at 500 nM preincubated for 1 hr followed by anti-CD3/CD28 antibody stimulation measured after 24 hrs by ELISA. It is filed as functional, cell-based. Summed up:
(§3)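 Healthy-donor PBMC, thawed from cryopreservation, 250 000 cells/well in RPMI 1640/5% FBS. Pretreated 1 h at 37 °C with compound alone or combined (0.1% DMSO final), washed 4 times, then stimulated 24 h with anti-CD3 and anti-CD28 antibodies. TNFα and IFNγ in supernatants by electrochemiluminescent ELISA; expressed relative to DMSO-treated controls (n = 6).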

The subject of series [8] is PBMC. The series can be described thus: Antiinflammatory activity in human PBMC assessed as reduction in anti-CD3/CD28 antibody-stimulated IFN-gamma expression at 500 nM preincubated for 1 hr followed by anti-CD3/CD28 antibody stimulation measured after 24 hrs by ELISA. Type of series: functional, cell-based. Put shortly:
as §3

For series [9], the system named is Mus musculus. The series can be described thus: In vivo inhibition of LMP7 in Balb/c mouse splenocytes at 5 mg/kg, iv followed by dosing repeat on day 6, 8, 11, 13 and 15 and measured on 1 hr post last dose. Type of series: functional, organism-based. Put shortly: (§4)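 BALB/c mice dosed iv bolus in 10% sulfobutyl ether−β-cyclodextrin/10 mM sodium citrate pH 3.5; tissues taken 1 h after administration. Splenocytes strained and red cells lysed; kidney frozen, then bead-homogenized. Hypotonic lysate (20 mM Tris pH 8, 5 mM EDTA) at 1 mg/mL (spleen) or 5 mg/mL (kidney) run in the ProCISE active-site ELISA. Background-subtracted, protein-normalized activity relative to vehicle animals; n = 3.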

Series [10] relates to Mus musculus. In words: In vivo inhibition of LMP2 in Balb/c mouse splenocytes at 5 mg/kg, iv followed by dosing repeat on day 6, 8, 11, 13 and 15 and measured on 1 hr post last dose. It is filed as functional, organism-based. Put shortly:
as §4

In series [11] the test system is Mus musculus. In words: In vivo inhibition of MECL-1 in Balb/c mouse splenocytes at 5 mg/kg, iv followed by dosing repeat on day 6, 8, 11, 13 and 15 and measured on 1 hr post last dose. Type of series: functional, organism-based. Summed up:
as §4

For series [12], the system named is Mus musculus. The series can be described thus: In vivo inhibition of proteosome beta 5 in Balb/c mouse kidney at 5 mg/kg, iv followed by dosing repeat on day 6, 8, 11, 13 and 15 and measured on 1 hr post last dose. It is filed as functional, organism-based. Put shortly:
as §4

In series [13] the test system is Mus musculus. In words: Antiarthritic activity in type 2 collagen antibody/LPS induced Balb/c mouse assessed as reduction in disease burden at 5 mg/kg, iv followed by dosing repeat on day 6, 8, 11, 13 and 15 and measured until day 18. It is filed as functional, organism-based. Summed up: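 CAIA in 7−8 week old female BALB/c mice on breeder chow. Induced with 1.75 mg of a 5-antibody anti-type II collagen cocktail iv on day 0, then 25 μg LPS ip on day 3. Dosed as single iv boluses in 10% (w/v) sulfobutyl ether−β-cyclodextrin/10 mM sodium citrate (pH 3.5); vehicle-treated group included.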

Series [14] in a line: Toxicity in Balb/c mouse assessed as change in body weight at 5 mg/kg, iv followed by dosing repeat on day 6, 8, 11, 13 and 15 and measured until day 18. It is filed as organism-based. Particulars: in vivo.
A short description of series [15]: Toxicity in Balb/c mouse assessed as effect on cage-side observations at 5 mg/kg, iv followed by dosing repeat on day 6, 8, 11, 13 and 15 and measured until day 18. It is filed as organism-based. The note with it: in vivo.
Series [16] deals with T1, Proteasome subunit beta type-8 (Homo sapiens) (UniProt P28062).
T1 sequence (whole entry): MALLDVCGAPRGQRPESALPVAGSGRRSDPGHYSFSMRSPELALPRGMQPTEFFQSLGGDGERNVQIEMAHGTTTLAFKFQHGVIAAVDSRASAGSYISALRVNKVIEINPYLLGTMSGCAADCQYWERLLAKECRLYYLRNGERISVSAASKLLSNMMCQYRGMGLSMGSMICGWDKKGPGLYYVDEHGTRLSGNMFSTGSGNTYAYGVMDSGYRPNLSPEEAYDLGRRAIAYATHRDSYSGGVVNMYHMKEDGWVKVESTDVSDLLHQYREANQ
The series can be described thus: Inhibition of LMP7 in human PBMC at 500 nM by ELISA. Summed up: (§5)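 Cryopreserved healthy-donor human PBMC in RPMI 1640 with 5% heat-inactivated FBS, exposed to compound (0.1% DMSO final) for 1 h at 37 °C, 5% CO2, then washed. Subunit-specific active-site occupancy read by ProCISE: biotinylated active-site probe binding, denaturation, streptavidin capture, subunit-specific antibody and HRP chemiluminescence. Signal normalized to protein and expressed relative to DMSO controls.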

Series [17] concerns the target T2, Proteasome subunit beta type-10 (Homo sapiens) (UniProt P40306).
T2 sequence (whole entry): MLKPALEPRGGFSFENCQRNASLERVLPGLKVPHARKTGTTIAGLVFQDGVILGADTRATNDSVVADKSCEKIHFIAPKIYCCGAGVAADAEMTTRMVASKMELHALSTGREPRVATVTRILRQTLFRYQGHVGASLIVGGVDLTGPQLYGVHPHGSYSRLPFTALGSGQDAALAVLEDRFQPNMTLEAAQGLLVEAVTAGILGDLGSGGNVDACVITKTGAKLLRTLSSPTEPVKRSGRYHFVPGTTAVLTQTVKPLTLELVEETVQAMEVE
In words: Inhibition of MECL1 in human PBMC at 500 nM by ELISA. Summed up:
as §5

In series [18] the target is T3, Proteasome subunit beta type-9 (Homo sapiens) (UniProt P28065).
T3 sequence (whole entry): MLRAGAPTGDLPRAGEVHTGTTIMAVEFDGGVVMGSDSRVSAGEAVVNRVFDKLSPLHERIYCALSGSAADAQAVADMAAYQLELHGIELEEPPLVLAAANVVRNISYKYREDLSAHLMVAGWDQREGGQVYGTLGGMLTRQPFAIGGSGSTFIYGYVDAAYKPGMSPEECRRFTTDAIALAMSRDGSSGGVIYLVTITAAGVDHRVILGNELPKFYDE
The note with it: 500 nM.

The structures appear in SMILES notation. Activity calls are given as the source filed them. No cut-off for these calls is given here.

As a reminder, the half-life is the time in which the quantity being followed falls by half. By clearance is commonly meant the rate of elimination divided by the concentration. Higher therefore signals a high capacity for elimination.

`C[C@]1(C(=O)[C@H](Cc2ccccc2)NC(=O)[C@H](CO)NC(=O)c2cccc(=O)[nH]2)CO1`: the Activity is given as 30% in series [1], “Non-Toxic” in series [14] and “Non-Toxic” in series [15]. In series [2], this molecule had a half-life of under 7 min. The same molecule yielded a clearance in [3] of over 73 mL/min/kg. For the same molecule, the outcome in series [4], in [5], in series [6], in series [7], in [8] and in series [13] was inactive. Besides, the inhibition result in [9], in series [10], in series [11], in [12], in series [16] and in [17] was “Active” in each case. In addition, in [18], the inhibition result was “Active”.

(Values after ChEMBL document CHEMBL4411269, “Required Immunoproteasome Subunit Inhibition Profile for Anti-Inflammatory Efficacy and Clinical Candidate KZR-616 ((2 S,3 R)- N-(( S)-3-(Cyclopent-1-en-1-yl)-1-(( R)-2-methyloxiran-2-yl)-1-oxopropan-2-yl)-3-hydroxy-3-(4-methoxyphenyl)-2-(( S)-2-(2-morpholinoacetamido)propanamido)propenamide)” (J Med Chem, 2018).)
